Measured values reported in ChEMBL document CHEMBL2331286 (ACS Med Chem Lett, 2013).
Active and inactive are the calls of the source. The calls are words filed in the database; no cut-off is given here.

Experiments:
[1] = molecular target: T1, Serine/threonine-protein kinase B-raf (Homo sapiens, UniProt P15056, V600E); test: Inhibition of N-terminal His tagged B-Raf V600E mutant (unknown origin) expressed in baculovirus infected insect cells co-expressing CDC37 assessed as decrease in biotinylated-MEK protein phosphorylation by AlphaScreen assay
[2] = molecular target: T1, Serine/threonine-protein kinase B-raf; test: Inhibition of B-Raf V600E mutant in human SK-MEL-28 cells assessed as decrease in ERK phosphorylation incubated for 1 hr by immunoassay; type: cell-based
Canis familiaris = test: Dose-normalized AUC in po dosed dog; type: ADME, organism-based, Canis lupus familiaris; details: in vivo
Rattus norvegicus = test: Dose-normalized AUC in po dosed rat; type: ADME, organism-based; details: in vivo
A375P-F11 = test: Antitumor activity against B-Raf V600E mutant harboring human A375P-F11 cells xenografted in po dosed CD1 nu/nu mouse assessed as tumor growth inhibition administered qd for 14 days by Vernier caliper; type: functional, organism-based
Method in brief: (§1)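 A375P-F11 (single-cell clone of A375P selected by limiting dilution) grown as xenografts in nude mice; daily oral gavage started at ~150-200 mm3 tumors, vehicle 0.5% HPMC + 0.2% Tween-80 in water pH 8.0, 0.2 mL/20 g. Calipers twice weekly; volume = length x width² x 0.5; mean volume, n=7-8 mice/group. Complete regression = >93% volume decrease for ≥1 week.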

Mus musculus [3] = test: In vivo inhibition of B-Raf V600E mutant-mediated ERK1/2 phosphorylation in tumor of CD1 nu/nu mouse bearing B-Raf V600E mutant harboring human A375P-F11 cells at => 3 mg/kg, po administered as single dose measured after 2 to 6 hrs by duplex ELISA; type: functional
Method in brief: (§2)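 A375P-F11 xenografts in nude mice, oral gavage dosing in 0.5% HPMC/0.2% Tween-80 water pH 8.0. Tumors homogenized in Tris pH 7.5 lysis buffer with EDTA, EGTA, Triton X-100, SDS, phosphatase inhibitors, kept on ice; spun 14,000 rpm 15 min 4°C, flash frozen. Total and phospho-ERK1/2 measured by duplex electrochemiluminescent ELISA.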

Mus musculus [4] = test: Toxicity in CD1 nu/nu mouse bearing B-Raf V600E mutant harboring human A375P-F11 cells assessed as changes in body weight at 0.1 to 100 mg/kg, po qd for 14 days; type: organism-based; parameters: dose 0.1-100 mg/kg, route oral; details: in vivo, 336 h
[5] = Antitumor activity against B-Raf V600E mutant harboring human A375P-F11 cells xenografted in CD1 nu/nu mouse assessed as tumor growth inhibition at 100 mg/kg, po qd for 14 days by Vernier caliper; type: functional; details: A375P-F11, 336 h, read-out: GI; method in brief: as §1
HFF = test: Inhibition of proliferation of human HFF cells harboring wild type B-Raf; type: cell-based
Mus musculus [6] = test: In vivo inhibition of B-Raf V600E mutant-mediated ERK1/2 phosphorylation in tumor of CD1 nu/nu mouse bearing B-Raf V600E mutant harboring human A375P-F11 cells at =< 30 mg/kg, po administered as a single dose measured after 24 hrs by duplex ELISA; type: functional, organism-based; parameters: dose 30 mg/kg; method in brief: as §2
Mus musculus [7] = test: In vivo inhibition of B-Raf V600E mutant-mediated ERK1/2 phosphorylation in tumor of po dosed CD1 nu/nu mouse bearing B-Raf V600E mutant harboring human A375P-F11 cells administered as single dose by duplex ELISA; type: functional, organism-based; method in brief: as §2
SK-MEL-28 = test: Inhibition of B-Raf V600E mutant-driven SK-MEL-28 cell proliferation after 72 hrs by CellTiter-Glo luminescent assay; type: functional, cell-based; details: Homo sapiens, SK-MEL-28, 72 h
[8] = Blood clearance in iv dosed dog; type: ADME, organism-based, Canis lupus familiaris
TGF-beta receptor type-1 = molecular target: T2, TGF-beta receptor type-1 (Homo sapiens, UniProt P36897); test: Inhibition of Alk5 in TGF-beta-stimulated human HepG2 cells assessed as decrease in Smad2 phosphorylation treated for 45 mins prior to TGF-beta stimulation measured after 60 mins by odyssey blot scanner analysis; type: cell-based
T2 sequence (P36897 whole entry): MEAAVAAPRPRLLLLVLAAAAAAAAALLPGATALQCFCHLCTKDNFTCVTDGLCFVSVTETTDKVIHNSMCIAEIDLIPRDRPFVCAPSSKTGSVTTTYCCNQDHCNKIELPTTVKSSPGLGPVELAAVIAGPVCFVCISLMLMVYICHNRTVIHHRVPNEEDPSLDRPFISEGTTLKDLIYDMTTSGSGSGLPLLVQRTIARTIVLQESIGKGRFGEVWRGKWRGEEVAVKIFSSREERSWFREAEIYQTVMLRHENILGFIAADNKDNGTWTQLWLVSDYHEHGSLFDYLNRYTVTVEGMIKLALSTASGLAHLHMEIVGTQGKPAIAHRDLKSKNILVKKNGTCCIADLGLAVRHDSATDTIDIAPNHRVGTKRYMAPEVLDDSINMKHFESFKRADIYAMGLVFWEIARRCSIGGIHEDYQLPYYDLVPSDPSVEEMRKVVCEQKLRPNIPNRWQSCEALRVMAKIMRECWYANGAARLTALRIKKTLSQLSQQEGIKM
Method in brief: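 HepG2 cells seeded at 500,000 cells/well, adhered overnight at 37°C/5% CO2 in BME+10% serum; compound added in serum-free medium for 45 min, then stimulated with 1 ng/ml TGF-β for 60 min.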

COLO 205 = test: Inhibition of human COLO205 cell proliferation; type: functional, cell-based
[9] = Blood clearance in iv dosed rat; type: ADME, organism-based
Rhesus monkey = test: Dose-normalized AUC in po dosed monkey; type: ADME, organism-based, Macaca mulatta; details: in vivo
[10] = Oral bioavailability in dog; type: ADME, organism-based, Canis lupus familiaris; details: in vivo
[11] = Oral bioavailability in monkey; type: ADME, organism-based, Macaca mulatta; details: rhesus monkey, in vivo
Liver microsomes = test: Intrinsic clearance in rat liver microsome; type: ADME
[12] = Oral bioavailability in rat; type: ADME, organism-based; details: in vivo
[13] = Blood clearance in iv dosed monkey; type: ADME, organism-based, Macaca mulatta; details: rhesus monkey
[14] = Intrinsic clearance in dog liver microsome at 10 uM after 30 mins by LC/MS analysis; type: ADME, Canis lupus familiaris; details: microsomes, 0.5 h
[15] = Intrinsic clearance in monkey liver microsome; type: ADME, Macaca mulatta; details: rhesus monkey, microsomes

T1 sequence (P15056 2-766 V600E limits assumed): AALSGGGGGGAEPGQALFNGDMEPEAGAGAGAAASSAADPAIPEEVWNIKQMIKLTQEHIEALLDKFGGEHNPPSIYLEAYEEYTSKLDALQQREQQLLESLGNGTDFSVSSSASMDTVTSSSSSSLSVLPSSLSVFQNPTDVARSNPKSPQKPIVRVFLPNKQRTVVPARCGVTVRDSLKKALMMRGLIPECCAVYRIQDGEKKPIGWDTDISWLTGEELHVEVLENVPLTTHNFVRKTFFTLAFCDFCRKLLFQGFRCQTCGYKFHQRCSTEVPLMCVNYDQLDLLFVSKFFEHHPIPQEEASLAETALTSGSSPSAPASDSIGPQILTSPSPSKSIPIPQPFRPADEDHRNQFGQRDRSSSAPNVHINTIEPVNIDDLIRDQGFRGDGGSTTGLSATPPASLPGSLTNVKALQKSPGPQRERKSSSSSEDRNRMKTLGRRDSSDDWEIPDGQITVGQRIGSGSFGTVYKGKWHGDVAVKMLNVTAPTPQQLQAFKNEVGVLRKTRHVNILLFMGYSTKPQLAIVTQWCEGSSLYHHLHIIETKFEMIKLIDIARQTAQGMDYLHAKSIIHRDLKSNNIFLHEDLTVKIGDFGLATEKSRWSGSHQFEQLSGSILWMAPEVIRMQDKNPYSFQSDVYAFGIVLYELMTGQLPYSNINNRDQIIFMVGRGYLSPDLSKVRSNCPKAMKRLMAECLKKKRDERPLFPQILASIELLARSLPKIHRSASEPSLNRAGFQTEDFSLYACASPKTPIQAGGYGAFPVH

SMILES | IC50 [1] [nM] | IC50 [2] [nM] | AUC/dose (Canis familiaris) [ng·h/mL/mg/kg] | AUC/dose (Rattus norvegicus) [ng·h/mL/mg/kg] | also measured
CC(C)c1nc(-c2cccc(NS(=O)(=O)c3cccc(F)c3)c2)c(-c2ccnc(NCCCN(C)C)n2)s1 | 28 | 73 |  |  | 
CC(C)c1nc(-c2cccc(NS(=O)(=O)c3c(F)cccc3F)c2F)c(-c2ccnc(NCCS(C)(=O)=O)n2)s1 | 0.3 | 7 | 68 | 125 | 
CC(C)c1nc(-c2ccc(F)c(NS(=O)(=O)c3cccc(F)c3)c2)c(-c2ccnc(N)n2)s1 | 536 | 2560 |  |  | 
CC(C)c1nc(-c2cccc(NS(=O)(=O)c3c(F)cccc3F)c2)c(-c2ccnc(NCCS(C)(=O)=O)n2)s1 | 1 | 4 |  | 34 | 
CC(C)(C)c1nc(-c2cccc(NS(=O)(=O)c3c(F)cccc3F)c2F)c(-c2ccnc(N)n2)s1 [DABRAFENIB] |  |  | 3754 | 729 | growth inhibition (GI) (A375P-F11): Dose-dependent effect; inhibition in vivo at 3 mg/kg (Mus musculus [3]): > 50%; Activity (Mus musculus [4]): Non-toxic; inhibition in vivo at 100 mg/kg [5]: 50%; IC50 (HFF): 3000 nM; inhibition (Mus musculus [6]): inactive; inhibition (Mus musculus [7]): Dose-dependent effect; IC50 (SK-MEL-28): 3 nM; clearance [8]: 4 mL/min/kg; IC50 (TGF-beta receptor type-1): 3700 nM; IC50 (COLO 205): 7 nM; clearance [9]: 18 mL/min/kg
CC(C)(C)c1nc(-c2ccc(F)c(NS(=O)(=O)c3c(F)cccc3F)c2)c(-c2ccnc(NCCS(C)(=O)=O)n2)s1 | 13 | 11 |  | 1373 | 
CC(C)c1nc(-c2cccc(NS(=O)(=O)c3cccc(F)c3)c2)c(-c2ccnc(NCC(N)=O)n2)s1 | 11 | 26 |  | 6 | 
CC(C)(C)c1nc(-c2cccc(NS(=O)(=O)c3cc(F)ccc3F)c2)c(-c2ccnc(N)n2)s1 | 8 | 7 |  | 27 | 
CC(C)c1nc(-c2cccc(NS(=O)(=O)c3cccc(F)c3)c2)c(-c2ccnc(NC3CC3)n2)s1 | 32 | 28 |  | 16 | 
CC(C)c1nc(-c2cccc(NS(=O)(=O)c3c(F)cccc3F)c2)c(-c2ccnc(N)n2)s1 | 40 | 78 |  | 23 | 
CC(C)c1nc(-c2cccc(NS(=O)(=O)c3c(F)cccc3F)c2F)c(-c2ccnc(Nc3ccc(N4CCOCC4)nc3)n2)s1 | 3.8 | 23 | 42 | 1748 | AUC/dose (Rhesus monkey): 23 ng·h/mL/mg/kg; bioavailability [10]: 10%; bioavailability [11]: 5%; CLH (Liver microsomes): 9 mL/min/g; bioavailability [12]: 85%; clearance [13]: 39 mL/min/kg; IC50 (SK-MEL-28): 48 nM; CLH [14]: 53 mL/min/g; clearance [8]: 38 mL/min/kg; CLH [15]: 8 mL/min/g; clearance [9]: 9 mL/min/kg
CC(C)c1nc(-c2ccc(F)c(NS(=O)(=O)c3c(F)cccc3F)c2)c(-c2ccnc(NCCS(C)(=O)=O)n2)s1 | 13 | 51 | 43 | 1024 | 
